Laboratory results: ChEMBL document CHEMBL4610022, “Imidazolidine-2,4,5- and pirimidine-2,4,6-triones - New primary pharmacophore for soluble epoxide hydrolase inhibitors with enhanced water solubility” (Bioorg Med Chem Lett, 2020)
In brackets after ≈: the same amount, converted by molar mass.

Tests used:
[1] = Aqueous solubility of compound; format: physicochemical
Method in brief: (§1)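 Solubility measured in 0.1 M sodium phosphate buffer, pH 7.4, containing 1% DMSO.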

[2] = Solubility of compound in pH 7.4 sodium phosphate buffer; format: physicochemical; method in brief: as §1
[3] = molecular target: T1, Bifunctional epoxide hydrolase 2 (Homo sapiens, UniProt P34913); test: Inhibition of human soluble epoxide hydrolase by kinetic fluorescent assay
T1 sequence (P34913 whole entry): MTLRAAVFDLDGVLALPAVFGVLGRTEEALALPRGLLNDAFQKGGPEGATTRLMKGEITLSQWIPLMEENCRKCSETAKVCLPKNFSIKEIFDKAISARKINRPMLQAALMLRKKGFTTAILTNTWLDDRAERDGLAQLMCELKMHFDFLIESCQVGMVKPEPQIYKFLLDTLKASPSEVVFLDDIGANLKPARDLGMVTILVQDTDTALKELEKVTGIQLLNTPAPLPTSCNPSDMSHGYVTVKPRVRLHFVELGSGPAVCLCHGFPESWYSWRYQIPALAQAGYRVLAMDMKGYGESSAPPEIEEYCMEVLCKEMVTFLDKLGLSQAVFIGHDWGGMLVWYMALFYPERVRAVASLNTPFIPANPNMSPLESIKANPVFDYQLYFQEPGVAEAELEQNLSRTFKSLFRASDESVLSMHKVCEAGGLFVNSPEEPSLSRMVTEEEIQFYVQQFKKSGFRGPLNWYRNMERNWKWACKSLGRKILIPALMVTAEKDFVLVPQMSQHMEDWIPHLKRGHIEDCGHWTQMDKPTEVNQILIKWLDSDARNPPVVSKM
Method in brief: (§2)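 Kinetic fluorescent read-out of sEH activity; each reported value is the mean of three separate experiments.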

[4] = molecular target: T1, Bifunctional epoxide hydrolase 2; test: Inhibition of human soluble epoxide hydrolase using cyano(2methoxy naphthalen-6-yl)methyl trans-(3-phenyloxyran-2-yl)methylcarbonate as substrate preincubated for 5 mins followed by substrate addition and measured after 10 mins by fluorescence based assay; method in brief: as §2

Row | SMILES | solubility [1] [µM] | solubility [2] [µM] | IC50 [3] [nM] | IC50 [4] [nM]
1 | O=C(Nc1ccc(OC(F)(F)F)cc1)N[C@H]1CC[C@H](Oc2ccc(C(=O)O)cc2)CC1 | 5 (≈ 2.19 µg/mL) |  |  | 
2 | CC(NC(=O)Nc1ccccc1F)C12CC3CC(CC(C3)C1)C2 (stereo not given) |  | 55 (≈ 17.4 µg/mL) |  | 
3 | O=C(O)c1ccc(O[C@H]2CC[C@H](N3C(=O)C(=O)N(c4ccc(OC(F)(F)F)cc4)C3=O)CC2)cc1 |  | 210 (≈ 103 µg/mL) | 7.7 | 
4 | O=C(Nc1ccc(C23CC4CC(CC(C4)C2)C3)cc1)Nc1ccccc1F |  | 85 (≈ 31 µg/mL) |  | 
5 | O=C(Nc1ccccc1F)NC1C2CC3CC(C2)CC1C3 (stereo not given) |  | 85 (≈ 24.5 µg/mL) | 1 | 
6 | O=C1C(=O)N(C2C3CC4CC(C3)CC2C4)C(=O)N1c1ccccc1F (stereo not given) |  | 250 (≈ 85.6 µg/mL) | 6130 | 
7 | O=C(NCCCCCCCCNC(=O)NCCC12CC3CC(CC(C3)C1)C2)NCCC12CC3CC(CC(C3)C1)C2 |  | 75 (≈ 41.6 µg/mL) |  | 1.5
8 | O=C(NC1CCCCCC1)N[C@H]1CC[C@H](Oc2ccc(C(=O)O)cc2)CC1 |  | 100 (≈ 37.4 µg/mL) | 4.5 | 
9 | O=C(NC12CC3CC(CC(Cl)(C3)C1)C2)N[C@H]1CC[C@H](Oc2ccc(C(=O)O)cc2)CC1 |  | 500 (≈ 223 µg/mL) |  | 0.4
10 | O=C1C(=O)N(CC23CC4CC(CC(C4)C2)C3)C(=O)N1CCN(CCN1C(=O)C(=O)N(CC23CC4CC(CC(C4)C2)C3)C1=O)CCN1C(=O)C(=O)N(CC23CC4CC(CC(C4)C2)C3)C1=O |  | 650 (≈ 573 µg/mL) | 80.3 | 
11 | O=C(NC12CC3CC(C1)C(=O)C(C3)C2)NC12CC3CC(C1)C(=O)C(C3)C2 |  | 1750 (≈ 624 µg/mL) | 12 | 
12 | O=C(NCCN(CCNC(=O)NCC12CC3CC(CC(C3)C1)C2)CCNC(=O)NCC12CC3CC(CC(C3)C1)C2)NCC12CC3CC(CC(C3)C1)C2 |  | 70 (≈ 50.4 µg/mL) | 6.7 | 
13 | O=C(O)c1ccc(O[C@H]2CC[C@H](N3C(=O)C(=O)N(C4CCCCCC4)C3=O)CC2)cc1 |  | 280 (≈ 120 µg/mL) | 86.8 | 
14 | CC12CC3CC(C)(C1)CC(NC(=O)Nc1ccccc1F)(C3)C2 |  | 65 (≈ 20.6 µg/mL) | 3.6 | 

More lines, now with the values ahead:

Row | solubility [1] [µM] | solubility [2] [µM] | IC50 [3] [nM] | IC50 [4] [nM] | SMILES
15 |  | 65 (≈ 19.7 µg/mL) | 0.7 |  | O=C(NCC12CC3CC(CC(C3)C1)C2)Nc1ccccc1F
16 |  | 600 (≈ 398 µg/mL) | 438 |  | O=C1C(=O)N(CCC23CC4CC(CC(C4)C2)C3)C(=O)N1CCCCCCCCN1C(=O)C(=O)N(CCC23CC4CC(CC(C4)C2)C3)C1=O
17 |  | 40 (≈ 16.5 µg/mL) |  | 13.8 | CCC(CC12CC3CC(CC(C3)C1)C2)NC(=O)NC12CC3CC(C)(C1)C[C@@](C)(C3)C2 (stereo not given in full)
18 |  | 1300 (≈ 825 µg/mL) | 92 |  | O=C1C(=O)N(CCC23CC4CC(CC(C4)C2)C3)C(=O)N1CCCCCCN1C(=O)C(=O)N(CCC23CC4CC(CC(C4)C2)C3)C1=O
19 |  | 250 (≈ 125 µg/mL) | 0.4 |  | O=C(O)c1ccc(O[C@H]2CC[C@H](N3C(=O)C(=O)N(C45CC6CC(CC(Cl)(C6)C4)C5)C3=O)CC2)cc1
20 |  | 120 (≈ 69.4 µg/mL) | 1.6 |  | O=C1C(=O)N(C23CC4CC(CC(C4)C2)C3)C(=O)N1CCCCCCN1C(=O)C(=O)N(C23CC4CC(CC(C4)C2)C3)C1=O
21 |  | 100 (≈ 41.1 µg/mL) | 22.8 |  | CC12CC3CC(C)(C1)CC(N1C(=O)C(=O)N(C4C5CC6CC(C5)CC4C6)C1=O)(C3)C2 (stereo not given)
22 |  | 350 (≈ 125 µg/mL) | 311 |  | O=C1C(=O)N(c2ccccc2F)C(=O)N1CC12CC3CC(CC(C3)C1)C2
23 |  | 900 (≈ 546 µg/mL) | 294 |  | O=C1C(=O)N(CCC23CC4CC(CC(C4)C2)C3)C(=O)N1CCCCN1C(=O)C(=O)N(CCC23CC4CC(CC(C4)C2)C3)C1=O
24 |  | 900 (≈ 333 µg/mL) | 466 |  | CC(N1C(=O)C(=O)N(c2ccccc2F)C1=O)C12CC3CC(CC(C3)C1)C2 (stereo not given)
25 |  | 100 (≈ 49.9 µg/mL) |  | 3.4 | O=C(NCCCCNC(=O)NCCC12CC3CC(CC(C3)C1)C2)NCCC12CC3CC(CC(C3)C1)C2
26 |  | 110 (≈ 66.7 µg/mL) | 3.8 |  | O=C1C(=O)N(C23CC4CC(CC(C4)C2)C3)C(=O)N1CCCCCCCCN1C(=O)C(=O)N(C23CC4CC(CC(C4)C2)C3)C1=O
27 |  | 90 (≈ 59.7 µg/mL) | 8.4 |  | CCC(CC12CC3CC(CC(C3)C1)C2)N1C(=O)C(=O)N(CCCCN2C(=O)C(=O)N(C(CC)CC34CC5CC(CC(C5)C3)C4)C2=O)C1=O (stereo not given)
28 |  | 150 (≈ 61.6 µg/mL) | 8420 |  | O=C1C2CC3CC1CC(N1C(=O)C(=O)N(C45CC6CC(C4)C(=O)C(C6)C5)C1=O)(C3)C2
29 |  | 80 (≈ 42.1 µg/mL) |  | 0.8 | O=C(NCCCCCCNC(=O)NCCC12CC3CC(CC(C3)C1)C2)NCCC12CC3CC(CC(C3)C1)C2
30 |  | 100 (≈ 71.9 µg/mL) | 650 |  | CCC(CC12CC3CC(CC(C3)C1)C2)N1C(=O)C(=O)N(CCCCCCCCN2C(=O)C(=O)N(C(CC)CC34CC5CC(CC(C5)C3)C4)C2=O)C1=O (stereo not given)
31 |  | 20 (≈ 7.13 µg/mL) |  | 9.6 | CC12CC3CC(C)(C1)CC(NC(=O)NC1C4CC5CC(C4)CC1C5)(C3)C2 (stereo not given)
32 |  | 250 (≈ 105 µg/mL) | 160 |  | O=C1C(=O)N(c2ccccc2F)C(=O)N1c1ccc(C23CC4CC(CC(C4)C2)C3)cc1
33 |  | 200 (≈ 74.1 µg/mL) | 371 |  | CC12CC3CC(C)(C1)CC(N1C(=O)C(=O)N(c4ccccc4F)C1=O)(C3)C2
34 |  | 100 (≈ 46.7 µg/mL) | 216 |  | CCC(CC12CC3CC(CC(C3)C1)C2)N1C(=O)C(=O)N(C23CC4CC(C)(C2)C[C@@](C)(C4)C3)C1=O (stereo not given in full)
